Calls of active or inactive are those of the source. No cut-off for these calls is given here.
Assays:
Format in all cases: functional, cell-based
[1] = biological target: Proteinase-activated receptor 2 (Homo sapiens) (UniProt P55085); assay: Agonist activity at human PAR2 expressed in rat kNRK cells assessed as increase in intracellular calcium levels at 5 uM by fura-2-AM dye based digital imaging microscopy
Method in brief: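 Cells transfected with human PAR2 (HeLa-PAR2 or kNRK-PAR2) were compared with low-expressing or plasmid-control cells of the same line. Cells were grown on matrix-coated coverslips and loaded with fura-2. 5 μM agonist was added, and mean [Ca2+]i of all cells in the field (~90) was imaged every 0.6 s, ± SEM.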

[2] = biological target: Proteinase-activated receptor 2 (Homo sapiens) (UniProt P55085); assay: Agonist activity at human PAR2 expressed in human HeLa cells assessed as increase in intracellular calcium levels at 5 uM by fura-2-AM dye based digital imaging microscopy
[3] = biological target: Proteinase-activated receptor 2 (Homo sapiens) (UniProt P55085); assay: Agonist activity at PAR2 in human 16HBE14o cells assessed as activated cells at 100 uM by intracellular calcium mobilization fura-2-AM assay
Method in brief: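 16HBE14o- cells were grown 5–7 days on matrix-coated coverslips, loaded with fura-2, and imaged by digital microscopy over 3 min (80–100 cells). A cell counted as activated if [Ca2+]i rose to ≥200 nM from a resting 50–75 nM, scored as % of cells. Doses ran from 100 μM down to 250 nM. EC50 came from % responding. Mean ± SEM, N ≥ 2 at 100 μM, N ≥ 4 otherwise.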

[4] = biological target: Proteinase-activated receptor 2 (Homo sapiens) (UniProt P55085); assay: Agonist activity at PAR2 in human 16HBE14o cells assessed as activated cells at […] by intracellular calcium mobilization fura-2-AM assay
[5] = biological target: Proteinase-activated receptor 2 (Homo sapiens) (UniProt P55085); assay: Agonist activity at PAR2 in human 16HBE14o cells assessed as increase in intracellular calcium levels at […] by in vitro physiological response assay

Proteinase-activated receptor 2 (Homo sapiens), sequence (P55085 whole entry): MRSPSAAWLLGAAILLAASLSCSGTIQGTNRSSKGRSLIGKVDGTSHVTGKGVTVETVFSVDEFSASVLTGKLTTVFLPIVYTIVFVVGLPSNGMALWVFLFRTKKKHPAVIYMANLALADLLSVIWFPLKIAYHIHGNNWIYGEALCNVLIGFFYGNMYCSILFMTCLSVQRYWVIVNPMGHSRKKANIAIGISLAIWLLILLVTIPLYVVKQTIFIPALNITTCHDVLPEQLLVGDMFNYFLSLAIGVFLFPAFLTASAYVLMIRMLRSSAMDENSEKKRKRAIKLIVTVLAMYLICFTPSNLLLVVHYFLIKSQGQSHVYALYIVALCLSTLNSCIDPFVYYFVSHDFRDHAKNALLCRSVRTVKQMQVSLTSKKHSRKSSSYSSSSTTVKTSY

Activity [1]	Activity [2]	Activity [3]	Activity [4]	Activity [5]	Compound
Active	Active	–	–	–	CC[C@H](C)[C@H](NC(=O)[C@H](CC(C)C)NC(=O)c1csc(N)n1)C(=O)NCC(=O)N[C@@H](CCCNC(=N)N)C(=O)N[C@@H](CC(C)C)C(N)=O
–	–	0%	–	–	CC[C@H](C)[C@H](NC(=O)[C@H](CC(C)C)NC(=O)Cc1c[nH]c2ccccc12)C(=O)NCC(=O)N[C@@H](CCCNC(=N)N)C(=O)N[C@@H](CC(C)C)C(N)=O
–	–	0%	–	–	CC[C@H](C)[C@H](NC(=O)[C@H](CC(C)C)NC(=O)CCN1CCCCC1)C(=O)NCC(=O)N[C@@H](CCCNC(=N)N)C(=O)N[C@@H](CC(C)C)C(N)=O
–	–	Active	inactive	–	CC[C@H](C)[C@H](NC(=O)[C@H](CC(C)C)NC(=O)c1ccc(S(N)(=O)=O)cc1)C(=O)NCC(=O)N[C@@H](CCCNC(=N)N)C(=O)N[C@@H](CC(C)C)C(N)=O
–	–	0%	–	–	CC[C@H](C)[C@H](NC(=O)[C@H](CC(C)C)NC(=O)COCC(=O)O)C(=O)NCC(=O)N[C@@H](CCCNC(=N)N)C(=O)N[C@@H](CC(C)C)C(N)=O
–	–	Active	inactive	inactive	CC[C@H](C)[C@H](NC(=O)[C@H](CC(C)C)NC(=O)c1ccnc(N)c1)C(=O)NCC(=O)N[C@@H](CCCNC(=N)N)C(=O)N[C@@H](CC(C)C)C(N)=O
–	–	Active	inactive	–	CC[C@H](C)[C@H](NC(=O)[C@H](CC(C)C)NC(=O)c1cnccn1)C(=O)NCC(=O)N[C@@H](CCCNC(=N)N)C(=O)N[C@@H](CC(C)C)C(N)=O
–	–	Active	inactive	inactive	CC[C@H](C)[C@H](NC(=O)[C@H](CC(C)C)NC(=O)c1cccnc1N)C(=O)NCC(=O)N[C@@H](CCCNC(=N)N)C(=O)N[C@@H](CC(C)C)C(N)=O
–	–	Active	inactive	–	CC[C@H](C)[C@H](NC(=O)[C@H](CC(C)C)NC(=O)CC#N)C(=O)NCC(=O)N[C@@H](CCCNC(=N)N)C(=O)N[C@@H](CC(C)C)C(N)=O
Active	Active	–	–	–	CC[C@H](C)[C@H](NC(=O)[C@H](CC(C)C)NC(=O)c1ccc(N)nc1)C(=O)NCC(=O)N[C@@H](CCCNC(=N)N)C(=O)N[C@@H](CC(C)C)C(N)=O
–	–	0%	–	–	CC[C@H](C)[C@H](NC(=O)[C@H](CC(C)C)NC(=O)c1cccc2[nH]ccc12)C(=O)NCC(=O)N[C@@H](CCCNC(=N)N)C(=O)N[C@@H](CC(C)C)C(N)=O
–	–	0%	–	–	CC[C@H](C)[C@H](NC(=O)[C@H](CC(C)C)NC(=O)c1cccnc1O)C(=O)NCC(=O)N[C@@H](CCCNC(=N)N)C(=O)N[C@@H](CC(C)C)C(N)=O
–	–	Active	inactive	inactive	CC[C@H](C)[C@H](NC(=O)[C@H](CC(C)C)NC(=O)c1nc(N)n[nH]1)C(=O)NCC(=O)N[C@@H](CCCNC(=N)N)C(=O)N[C@@H](CC(C)C)C(N)=O
